Experimental data as given in ChEMBL document CHEMBL3272249, “Esters of N-tert-butylarterenol. Long-acting new bronchodilators with reduced cardiac effects” (J Med Chem, 1976).

Legend:
Canis familiaris [1] = assay: Cardiotoxicity in spontaneously respiring dog assessed as degree of increase in heart rate at 2000 to 2700 mg/kg, it relative to control; assay type: toxicity, organism-based, Canis lupus familiaris; set-up: dose 2000-2700 mg/kg, route endotracheal; details: in vivo, inhaled_or_intranasal
Outline: (§1)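 Anesthetized, spontaneously respiring dogs. Heart rate was taken from a lead II EKG, and blood pressure from the right femoral artery by transducer. The increase in heart rate (beats/min) was scored on a graded scale with more than 4 dogs per dose, and its duration was recorded. Drugs were dissolved fresh in distilled water, diluted in physiological saline and kept on ice.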

Canis familiaris [2] = assay: Bronchodilator activity in dog assessed as degree of inhibition of carbachol or histamine-induced bronchoconstriction at 30 to 60 mg/kg, iv relative to control; assay type: functional, Canis lupus familiaris; details: dose mg/kg 30-60
Outline: (§2)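 Anesthetized dogs, trachea cannulated with a nonbreathing valve. Bronchoconstriction induced by iv carbachol (2–4 μg/kg) or histamine diphosphate (20–50 μg/kg) in separate animals, and airway pressure recorded by transducer. Drug stocks were made fresh in distilled water, diluted in saline and kept on ice. Read-out was percent inhibition of control constriction, averaged over at least three dogs per dose at the higher dose. Carbachol and histamine data were combined.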

Canis familiaris [3] = assay: Cardiotoxicity in spontaneously respiring dog assessed as degree of increase in heart rate at 30 to 60 mg/kg, iv relative to control; assay type: toxicity, organism-based, Canis lupus familiaris; set-up: dose 30-60 mg/kg, route intravenous; details: in vivo; outline: as §1
Canis familiaris [4] = assay: Bronchodilator activity in dog assessed as degree of inhibition of carbachol or histamine-induced bronchoconstriction at 2000 to 2700 mg/kg, it relative to control; assay type: functional, Canis lupus familiaris; details: dose mg/kg 2000-2700; route endotracheal; outline: as §2
Canis familiaris [5] = assay: Bronchodilator activity in dog assessed as time of inhibition of carbachol or histamine-induced bronchoconstriction at 30 to 60 mg/kg, iv relative to control; assay type: functional, Canis lupus familiaris; details: dose mg/kg 30-60
Outline: (§3)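 Dog airway model: anesthetized, cannulated via a nonbreathing valve, with airway pressure changes recorded after iv carbachol (2–4 μg/kg) or histamine diphosphate (20–50 μg/kg) challenge, each agonist in different animals. Compounds were given iv, intraduodenally or intratracheally from fresh aqueous stocks diluted in saline. Duration (h) of inhibition of induced bronchoconstriction was followed, and the two agonist datasets were pooled.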

Canis familiaris [6] = assay: Cardiotoxicity in spontaneously respiring dog assessed as time of increase in heart rate at 2000 to 2700 mg/kg, it relative to control; assay type: toxicity, organism-based, Canis lupus familiaris; set-up: dose 2000-2700 mg/kg, route endotracheal; details: in vivo, inhaled_or_intranasal; outline: as §1
Canis familiaris [7] = assay: Bronchodilator activity in dog assessed as time of inhibition of carbachol or histamine-induced bronchoconstriction at 2000 to 2700 mg/kg, it relative to control; assay type: functional, Canis lupus familiaris; details: dose mg/kg 2000-2700; route endotracheal; outline: as §3
Canis familiaris [8] = assay: Bronchodilator activity in dog assessed as time of inhibition of carbachol or histamine-induced bronchoconstriction at 140 mg/kg, id relative to control; assay type: functional, Canis lupus familiaris; details: route intraduodenal; outline: as §3
Canis familiaris [9] = assay: Bronchodilator activity in dog assessed as degree of inhibition of carbachol or histamine-induced bronchoconstriction at 300 to 1200 mg/kg, it relative to control; assay type: functional, Canis lupus familiaris; details: dose mg/kg 300-1200; route endotracheal; outline: as §2
Canis familiaris [10] = assay: Bronchodilator activity in dog assessed as degree of inhibition of carbachol or histamine-induced bronchoconstriction at 140 mg/kg, id relative to control; assay type: functional; details: Canis lupus familiaris, route intraduodenal; outline: as §2
Canis familiaris [11] = assay: Bronchodilator activity in dog assessed as time of inhibition of carbachol or histamine-induced bronchoconstriction at 300 to 1200 mg/kg, it relative to control; assay type: functional, Canis lupus familiaris; details: dose mg/kg 300-1200; route endotracheal; outline: as §3
Canis familiaris [12] = assay: Bronchodilator activity in dog assessed as time of inhibition of carbachol or histamine-induced bronchoconstriction at 140 to 280 mg/kg, iv relative to control; assay type: functional, Canis lupus familiaris; details: dose mg/kg 140-280; outline: as §3
Canis familiaris [13] = assay: Bronchodilator activity in dog assessed as degree of inhibition of carbachol or histamine-induced bronchoconstriction at 140 to 280 mg/kg, iv relative to control; assay type: functional, Canis lupus familiaris; details: dose mg/kg 140-280; outline: as §2
Canis familiaris [14] = assay: Bronchodilator activity in dog assessed as degree of inhibition of carbachol or histamine-induced bronchoconstriction at 35 to 140 mg/kg, iv relative to control; assay type: functional, Canis lupus familiaris; details: dose mg/kg 35-140; outline: as §2
Canis familiaris [15] = assay: Bronchodilator activity in dog assessed as time of inhibition of carbachol or histamine-induced bronchoconstriction at 540 to 1080 mg/kg, it relative to control; assay type: functional, Canis lupus familiaris; details: dose mg/kg 540-1080; route endotracheal
Outline: (§4)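 Anesthetized dogs with an airway cannula and a nonbreathing valve. Bronchoconstriction was induced by iv carbachol (2–4 μg/kg) or histamine diphosphate (20–50 μg/kg) and read as change in airway pressure by transducer. Each compound was tested against both agonists in different dogs, and the results were combined and averaged. Effect is % inhibition of control constriction, with at least three dogs per dose. Drugs were dissolved fresh in distilled water, diluted in saline and kept on ice.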

Canis familiaris [16] = assay: Bronchodilator activity in dog assessed as degree of inhibition of carbachol or histamine-induced bronchoconstriction at 70 to 280 mg/kg, id relative to control; assay type: functional, Canis lupus familiaris; details: dose mg/kg 70-280; route intraduodenal; outline: as §2
Canis familiaris [17] = assay: Bronchodilator activity in dog assessed as degree of inhibition of carbachol or histamine-induced bronchoconstriction at 540 to 1080 mg/kg, it relative to control; assay type: functional, Canis lupus familiaris; details: dose mg/kg 540-1080; route endotracheal; outline: as §2
Canis familiaris [18] = assay: Bronchodilator activity in dog assessed as time of inhibition of carbachol or histamine-induced bronchoconstriction at 35 to 140 mg/kg, iv relative to control; assay type: functional, Canis lupus familiaris; details: dose mg/kg 35-140; outline: as §3
Canis familiaris [19] = assay: Cardiotoxicity in spontaneously respiring dog assessed as time of increase in heart rate at 70 to 280 mg/kg, id relative to control; assay type: toxicity, organism-based, Canis lupus familiaris; set-up: dose 70-280 mg/kg, route intraduodenal; details: in vivo, other
Outline: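 Anesthetized, spontaneously respiring dogs. Heart rate monitored by lead II EKG, with blood pressure taken from the right femoral artery by pressure transducer and recorded on a polygraph. Drug stocks made fresh in distilled water, diluted in physiological saline and kept on ice. Dosing was iv, id or it as listed. The duration of the heart-rate increase was recorded in h, with more than 4 dogs per dose.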

Canis familiaris [20] = assay: Bronchodilator activity in dog assessed as time of inhibition of carbachol or histamine-induced bronchoconstriction at 70 to 280 mg/kg, id relative to control; assay type: functional, Canis lupus familiaris; details: dose mg/kg 70-280; route intraduodenal; outline: as §4
Canis familiaris [21] = assay: Cardiotoxicity in spontaneously respiring dog assessed as degree of increase in heart rate at 540 to 1080 mg/kg, intratracheal relative to control; details: in vivo
Canis familiaris [22] = assay: Cardiotoxicity in spontaneously respiring dog assessed as time of increase in heart rate at 35 to 140 mg/kg, iv relative to control; assay type: toxicity, organism-based, Canis lupus familiaris; set-up: dose 35-140 mg/kg, route intravenous; details: in vivo; outline: as §1
Canis familiaris [23] = assay: Cardiotoxicity in spontaneously respiring dog assessed as time of increase in heart rate at 540 to 1080 mg/kg, it relative to control; details: in vivo
Canis familiaris [24] = assay: Cardiotoxicity in spontaneously respiring dog assessed as degree of increase in heart rate at 35 to 140 mg/kg, iv relative to control; assay type: toxicity, organism-based, Canis lupus familiaris; set-up: dose 35-140 mg/kg, route intravenous; details: in vivo; outline: as §1
Canis familiaris [25] = assay: Cardiotoxicity in spontaneously respiring dog assessed as degree of increase in heart rate at 70 to 280 mg/kg, id relative to control; assay type: toxicity, organism-based, Canis lupus familiaris; set-up: dose 70-280 mg/kg, route intraduodenal; details: in vivo, other; outline: as §1
Canis familiaris [26] = assay: Bronchodilator activity in dog assessed as time of inhibition of carbachol or histamine-induced bronchoconstriction at 590 to 1180 mg/kg, it relative to control; details: dose mg/kg 590-1180; route endotracheal
Canis familiaris [27] = assay: Bronchodilator activity in dog assessed as degree of inhibition of carbachol or histamine-induced bronchoconstriction at 590 to 1180 mg/kg, it relative to control; details: dose mg/kg 590-1180; route endotracheal
Canis familiaris [28] = assay: Bronchodilator activity in dog assessed as degree of inhibition of carbachol or histamine-induced bronchoconstriction at 50 to 100 mg/kg, id relative to control; assay type: functional, Canis lupus familiaris; details: dose mg/kg 50-100; route intraduodenal; outline: as §2
Canis familiaris [29] = assay: Cardiotoxicity in spontaneously respiring dog assessed as degree of increase in heart rate at 25 to 100 mg/kg, iv relative to control; assay type: toxicity, organism-based, Canis lupus familiaris; set-up: dose 25-100 mg/kg, route intravenous; details: in vivo; outline: as §1
Canis familiaris [30] = assay: Bronchodilator activity in dog assessed as time of inhibition of carbachol or histamine-induced bronchoconstriction at 25 to 100 mg/kg, iv relative to control; assay type: functional, Canis lupus familiaris; details: dose mg/kg 25-100; outline: as §3
Canis familiaris [31] = assay: Cardiotoxicity in spontaneously respiring dog assessed as time of increase in heart rate at 25 to 100 mg/kg, iv relative to control; assay type: toxicity, organism-based, Canis lupus familiaris; set-up: dose 25-100 mg/kg, route intravenous; details: in vivo; outline: as §1
Canis familiaris [32] = assay: Bronchodilator activity in dog assessed as degree of inhibition of carbachol or histamine-induced bronchoconstriction at 25 to 100 mg/kg, iv relative to control; assay type: functional, Canis lupus familiaris; details: dose mg/kg 25-100; outline: as §2
Canis familiaris [33] = assay: Bronchodilator activity in dog assessed as time of inhibition of carbachol or histamine-induced bronchoconstriction at 50 to 100 mg/kg, id relative to control; assay type: functional, Canis lupus familiaris; details: dose mg/kg 50-100; route intraduodenal; outline: as §4

Compound: CC(C)(C)NC[C@H](O)c1ccc(OC(=O)c2ccccc2)c(OC(=O)c2ccccc2)c1.Cl
- Activity (Canis familiaris [1]): 20%
- inhibition (INH) (Canis familiaris [2]): 45%
- Activity (Canis familiaris [3]): 40%
- inhibition (INH) (Canis familiaris [4]): >70%
- Time (Canis familiaris [5]): <4 h
- Time (Canis familiaris [6]): 1 h
- Time (Canis familiaris [7]): 4 h

Compound: CS(=O)(=O)O.Cc1cccc(C(=O)Oc2ccc([C@@H](O)CNC(C)(C)C)cc2OC(=O)c2cccc(C)c2)c1
- Time (Canis familiaris [8]): 2 h
- inhibition (INH) (Canis familiaris [9]): 45%
- inhibition in vivo at 140 mg/kg (Canis familiaris [10]): 45%
- Time (Canis familiaris [11]): <4 h
- Time (Canis familiaris [12]): >3 h
- inhibition (INH) (Canis familiaris [13]): >70%

Compound: CS(=O)(=O)O.Cc1ccc(C(=O)Oc2ccc([C@@H](O)CNC(C)(C)C)cc2OC(=O)c2ccc(C)cc2)cc1
- inhibition (INH) (Canis familiaris [14]): >70%
- Time (Canis familiaris [15]): >5 h
- inhibition (INH) (Canis familiaris [16]): >70%
- inhibition (INH) (Canis familiaris [17]): 45%
- Time (Canis familiaris [18]): >5 h
- Time (Canis familiaris [19]): 2 h
- Time (Canis familiaris [20]): >5 h
- Activity (Canis familiaris [21]): 5%
- Time (Canis familiaris [22]): 2 h
- Time (Canis familiaris [23]): < 1 h
- Activity (Canis familiaris [24]): 20%
- Activity (Canis familiaris [25]): 20%

Compound: CS(=O)(=O)O.Cc1cc(C)cc(C(=O)Oc2ccc([C@@H](O)CNC(C)(C)C)cc2OC(=O)c2cc(C)cc(C)c2)c1
- Time (Canis familiaris [26]): <3 h
- inhibition (INH) (Canis familiaris [27]): 20%

Compound: COc1ccc(C(=O)Oc2ccc([C@@H](O)CNC(C)(C)C)cc2OC(=O)c2ccc(OC)cc2)cc1.Cl
- inhibition (INH) (Canis familiaris [28]): 20%
- Activity (Canis familiaris [29]): 20%
- Time (Canis familiaris [30]): 1 h
- Time (Canis familiaris [31]): < 2 h
- inhibition (INH) (Canis familiaris [32]): 20%
- Time (Canis familiaris [33]): <3 h
